Active and inactive are the calls of the source. The calls are words filed in the database; no cut-off is given here.
Columns and labels:
A-375 [1] = test: Induction of apoptosis in human A375 cells assessed as necrotic cells at 2 uM after 48 hrs by Annexin V-FITC/propidium iodide staining based flow cytometry (reference value: 2.39%); type: functional
A-375 [2] = test: Anti-invasive activity against human A375 cells at 0.25 uM after 24 hrs by matrigel invasion assay; type: functional, cell-based
Outline: (§1)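 Cells seeded in the upper chamber of a transwell with a Matrigel-precoated filter, incubated with compound (0.25 μM) for 24 h. Invaded cells imaged and counted against an untreated control. Mean ± sd, n = 3, two-way ANOVA.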

B16-F10 [3] = test: Induction of apoptosis in mouse B16F10 cells assessed as upregulation of Bax expression after 48 hrs by Western blot analysis
PANC-1 = test: Antiproliferative activity against human PANC1 cells after 48 hrs by MTT assay; type: functional, cell-based; settings: PANC-1, 48 h
A-375 [4] = test: Downregulation of beta-catenin protein expression in human A375 cells after 48 hrs by Western blot analysis; type: functional, cell-based
Outline: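 Cells treated with compound at different concentrations for 48 h. Western blot for STAT3, p-STAT3, β-catenin and c-Myc.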

A-375 [5] = test: Inhibition of CD133+ sub-population of human A375 cells assessed as CD133+ cells at 0.5 after 48 hrs by flow cytometry (reference value: 4.54%); type: functional; design: scale not given: the % may be the effect or the level left
A-375 [6] = test: Antimigratory activity against human A375 cells at 0.25 uM after 24 to 48 hrs by wound healing assay; type: functional, cell-based
Outline: (§2)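 Wound-healing scratch assay on cells treated with or without compound (0.25 μM). Images recorded at 0, 24 and 48 h, and migration distance quantified. Mean ± sd, n = 3, two-way ANOVA.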

A-375 [7] = test: Inhibition of CD133+ sub-population of human A375 cells assessed as CD133+ cells at 0.25 after 48 hrs by flow cytometry (reference value: 4.54%); type: functional; design: scale not given: the % may be the effect or the level left
Homo sapiens [8] = organism: Homo sapiens; test: Inhibition of Wnt/beta-catenin signaling pathway in human A375 cells assessed as reduction in STAT3 phosphorylation after 48 hrs by Western blot analysis; type: cell-based
Outline: (§3)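 A375 cells exposed to compound at several concentrations for 48 h; lysates immunoblotted for STAT3, p-STAT3, β-catenin and c-Myc.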

B16-F10 [9] = test: Induction of apoptosis in mouse B16F10 cells assessed as late apoptotic cells at 1 uM after 48 hrs by Annexin V-FITC/propidium iodide staining based flow cytometry (reference value: 0.303%); type: functional
B16-F10 [10] = test: Induction of apoptosis in mouse B16F10 cells assessed as necrotic cells at 2 uM after 48 hrs by Annexin V-FITC/propidium iodide staining based flow cytometry (reference value: 1.86%); type: functional
B16-F10 [11] = test: Inhibition of tumor sphere formation ability of mouse B16F10 cells at 0.25 to 0.5 uM pretreated for 48 hrs followed by cell culture for 7 days; type: functional, cell-based
Outline: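 A375 or B16F10 cells pretreated with or without compound for 48 h, collected and replated on ultra-low attachment surfaces; after 7 days of culture, sphere number and size scored; mean ± sd, n = 3, two-way ANOVA.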

B16-F10 [12] = test: Inhibition of colony formation in mouse B16F10 cells at 0.125 to 0.25 uM after 7 days by crystal violet staining based assay; type: functional, cell-based
Outline: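 Clonogenic long-term growth assay: A375 or B16F10 cells grown under continuous compound exposure for 7 days, then colonies quantified; mean ± sd, n = 3, two-way ANOVA.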

A-375 [13] = test: Induction of apoptosis in human A375 cells assessed as upregulation of Bax expression after 48 hrs by Western blot analysis
A-375 [14] = test: Induction of apoptosis in human A375 cells assessed as live cells at 2 uM after 48 hrs by Annexin V-FITC/propidium iodide staining based flow cytometry (reference value: 93.6%); type: functional
A549 = test: Antiproliferative activity against human A549 cells after 48 hrs by MTT assay; type: functional, cell-based; settings: A549, 48 h
MDA-MB-231 = test: Antiproliferative activity against human MDA-MB-231 cells after 48 hrs by MTT assay; type: functional, cell-based; settings: MDA-MB-231, 48 h
B16-F10 [15] = test: Antimigratory activity against mouse B16F10 cells at 0.25 uM after 24 to 48 hrs by wound healing assay; type: functional, cell-based; outline: as §2
A-375 [16] = test: Inhibition of ALDH+ subpopulation of human A375 cells assessed as ALDH+ cells at 0.5 after 48 hrs by flow cytometry (reference value: 25.7%); type: functional; design: scale not given: the % may be the effect or the level left
A-375 [17] = test: Induction of apoptosis in human A375 cells assessed as early apoptotic cells at 2 uM after 48 hrs by Annexin V-FITC/propidium iodide staining based flow cytometry (reference value: 1.13%); type: functional
Mus musculus = test: Toxicity in C57BL/6J mouse implanted with mouse B16F10 cells assessed as change in body weight at 15 mg/kg/day, ip measured daily for 24 days; type: organism-based; settings: in vivo, 576 h
Outline: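 C57BL/6J mice carrying subcutaneous B16F10 cell grafts; vehicle and treated groups (n = 5) followed for body weight, with tumours dissected and weighed on day 24; mean ± sd, two-way ANOVA.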

4T1 = test: Antiproliferative activity against mouse 4T1 cells after 48 hrs by MTT assay; type: functional, cell-based; settings: 4T1, 48 h
Homo sapiens [18] = organism: Homo sapiens; test: Inhibition of Wnt/beta-catenin signaling pathway in human A375 cells assessed as reduction in c-Myc protein expression after 48 hrs by Western blot analysis; type: cell-based; outline: as §3
B16-F10 [19] = test: Inhibition of ALDH+ subpopulation of mouse B16F10 cells assessed as ALDH+ cells at 0.25 after 48 hrs by flow cytometry (reference value: 26.7%); type: functional; design: scale not given: the % may be the effect or the level left
B16-F10 [20] = test: Induction of apoptosis in mouse B16F10 cells assessed as late apoptotic cells at 2 uM after 48 hrs by Annexin V-FITC/propidium iodide staining based flow cytometry (reference value: 0.303%); type: functional
A-375 [21] = test: Induction of apoptosis in human A375 cells assessed as late apoptotic cells at 2 uM after 48 hrs by Annexin V-FITC/propidium iodide staining based flow cytometry (reference value: 2.7%); type: functional
A-375 [22] = test: Induction of apoptosis in human A375 cells assessed as late apoptotic cells at 1 uM after 48 hrs by Annexin V-FITC/propidium iodide staining based flow cytometry (reference value: 2.7%); type: functional
B16-F10 [23] = test: Induction of apoptosis in mouse B16F10 cells assessed as live cells at 1 uM after 48 hrs by Annexin V-FITC/propidium iodide staining based flow cytometry (reference value: 97.6%); type: functional
A-375 [24] = test: Induction of apoptosis in human A375 cells after 48 hrs by Annexin V-FITC/propidium iodide staining based flow cytometry; type: functional, cell-based
MCF7 = test: Antiproliferative activity against human MCF7 cells after 48 hrs by MTT assay; type: functional, cell-based; settings: MCF7, 48 h
A-375 [25] = test: Antimigratory activity against human A375 cells at 0.25 uM after 24 hrs by transwell migration assay; type: functional, cell-based
Outline: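 Cells seeded in the upper chamber of a transwell and incubated with compound (0.25 μM) for 24 h. Cells migrated to the lower chamber were imaged and counted against an untreated control. Mean ± sd, n = 3, two-way ANOVA.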

B16-F10 [26] = test: Anti-invasive activity against mouse B16F10 cells at 0.25 uM after 24 hrs by matrigel invasion assay; type: functional, cell-based; outline: as §1
B16-F10 [27] = test: Induction of apoptosis in mouse B16F10 cells assessed as live cells at 2 uM after 48 hrs by Annexin V-FITC/propidium iodide staining based flow cytometry (reference value: 97.6%); type: functional

SMILES: CC[C@H](C)[C@H](NC(=O)OCc1ccccc1)C(=O)N[C@@H](CC(C)C)C(=O)N[C@@H](CC(C)C)C(=O)N[C@@H](C)/C=C/C(=O)N1C(=O)C=C(OC)[C@@H]1C(C)C
- Activity (A-375 [1]): 2.87%
- Activity (A-375 [2]): Active
- Bax upregulation (B16-F10 [3]): Dose-dependent effect
- IC50 (PANC-1): 435 nM
- Activity (A-375 [4]): Dose-dependent effect
- Activity (A-375 [5]): 0.867%
- Activity (A-375 [6]): Active
- Activity (A-375 [7]): 1.25%
- inhibition (Homo sapiens [8]): Dose-dependent effect
- Activity (B16-F10 [9]): 4.05%
- Activity (B16-F10 [10]): 3.92%
- inhibition (B16-F10 [11]): Active
- inhibition (B16-F10 [12]): Active
- Bax upregulation (A-375 [13]): Dose-dependent effect
- Activity (A-375 [14]): 79.3%
- IC50 (A549): 4660 nM
- IC50 (MDA-MB-231): 922 nM
- Activity (B16-F10 [15]): Active
- Activity (A-375 [16]): 8.81%
- Activity (A-375 [17]): 9.68%
- Activity (Mus musculus): Non-Toxic
- IC50 (4T1): 946 nM
- inhibition (Homo sapiens [18]): Dose-dependent effect
- Activity (B16-F10 [19]): 17.6%
- Activity (B16-F10 [20]): 32.9%
- Activity (A-375 [21]): 8.11%
- Activity (A-375 [22]): 4.48%
- Activity (B16-F10 [23]): 85%
- Activity (A-375 [24]): Dose-dependent effect
- IC50 (MCF7): 2540 nM
- Activity (A-375 [25]): Active
- Activity (B16-F10 [26]): Active
- Activity (B16-F10 [27]): 31.5%
